Experimental data from ChEMBL document CHEMBL4152243, “Design, synthesis and biological activities of 2,3-dihydroquinazolin-4(1H)-one derivatives as TRPM2 inhibitors” (Eur J Med Chem, 2018).
Active and inactive are the calls of the source. The rule behind the calls is not given here.

Key:
Assay type in all cases: cell-based
[1] = target: T1, Transient receptor potential cation channel subfamily M member 2 (Homo sapiens, UniProt O94759); test: Inhibition of human TRPM2 expressed in HEK293 cells assessed as reduction in H2O2-induced intracellular calcium flux at 30 uM after 30 mins by Fluo3-AM dye based fluorescence imaging assay
[2] = target: T1, Transient receptor potential cation channel subfamily M member 2; test: Inhibition of human TRPM2 expressed in HEK293 cells assessed as reduction in ADPR-induced channel currents at 30 uM treated extracellularly after 60 secs by whole cell patch clamp electrophysiology method relative to control
How it was run: (§1)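 Tetracycline-inducible HEK293 stably expressing human TRPM2 (1 µg/mL tetracycline), whole-cell patch clamp at room temperature. ECS (mM): 145 NaCl, 5.6 KCl, 2 MgCl2, 1.2 CaCl2, 10 HEPES, pH 7.2. ICS contained 500 µM ADPR (pH 7.3). Compound was added to ECS. Held at 0 mV with 500 ms ramps from -100 to 100 mV every 5 s. IC50 came from concentration–response curves; mean ± SEM from at least five cells.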

[3] = target: T1, Transient receptor potential cation channel subfamily M member 2; test: Inhibition of human TRPM2 expressed in HEK293 cells assessed as reduction in ADPR-induced channel currents at 3 uM treated extracellularly after 60 secs by whole cell patch clamp electrophysiology method relative to control; how it was run: as §1
[4] = target: T1, Transient receptor potential cation channel subfamily M member 2; test: Inhibition of human TRPM2 expressed in HEK293 cells assessed as reduction in ADPR-induced channel currents treated extracellularly after 60 secs by whole cell patch clamp electrophysiology method; how it was run: as §1
[5] = target: T2, Transient receptor potential cation channel subfamily M member 8 (Homo sapiens, UniProt Q7Z2W7); test: Inhibition of human TRPM8 expressed in HEK293 cells assessed as reduction in menthol-induced channel currents at 30 uM treated extracellularly after 60 secs by whole cell patch clamp electrophysiology method relative to control
How it was run: (§2)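 HEK293 were transiently transfected with human TRPM8 (pcDNA4/TO) plus GFP using Lipofectamine 2000 and recorded 24–48 h later by whole-cell patch clamp. TRPM8 was activated by 1 mM menthol in ECS. Compound at 30 µM was placed in ECS or ICS, with 0.1 mM 2-APB as reference inhibitor. Mean peak currents reported as mean ± SEM, n = 5.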
Target sequence in this assay (Q7Z2W7 whole entry, looked up): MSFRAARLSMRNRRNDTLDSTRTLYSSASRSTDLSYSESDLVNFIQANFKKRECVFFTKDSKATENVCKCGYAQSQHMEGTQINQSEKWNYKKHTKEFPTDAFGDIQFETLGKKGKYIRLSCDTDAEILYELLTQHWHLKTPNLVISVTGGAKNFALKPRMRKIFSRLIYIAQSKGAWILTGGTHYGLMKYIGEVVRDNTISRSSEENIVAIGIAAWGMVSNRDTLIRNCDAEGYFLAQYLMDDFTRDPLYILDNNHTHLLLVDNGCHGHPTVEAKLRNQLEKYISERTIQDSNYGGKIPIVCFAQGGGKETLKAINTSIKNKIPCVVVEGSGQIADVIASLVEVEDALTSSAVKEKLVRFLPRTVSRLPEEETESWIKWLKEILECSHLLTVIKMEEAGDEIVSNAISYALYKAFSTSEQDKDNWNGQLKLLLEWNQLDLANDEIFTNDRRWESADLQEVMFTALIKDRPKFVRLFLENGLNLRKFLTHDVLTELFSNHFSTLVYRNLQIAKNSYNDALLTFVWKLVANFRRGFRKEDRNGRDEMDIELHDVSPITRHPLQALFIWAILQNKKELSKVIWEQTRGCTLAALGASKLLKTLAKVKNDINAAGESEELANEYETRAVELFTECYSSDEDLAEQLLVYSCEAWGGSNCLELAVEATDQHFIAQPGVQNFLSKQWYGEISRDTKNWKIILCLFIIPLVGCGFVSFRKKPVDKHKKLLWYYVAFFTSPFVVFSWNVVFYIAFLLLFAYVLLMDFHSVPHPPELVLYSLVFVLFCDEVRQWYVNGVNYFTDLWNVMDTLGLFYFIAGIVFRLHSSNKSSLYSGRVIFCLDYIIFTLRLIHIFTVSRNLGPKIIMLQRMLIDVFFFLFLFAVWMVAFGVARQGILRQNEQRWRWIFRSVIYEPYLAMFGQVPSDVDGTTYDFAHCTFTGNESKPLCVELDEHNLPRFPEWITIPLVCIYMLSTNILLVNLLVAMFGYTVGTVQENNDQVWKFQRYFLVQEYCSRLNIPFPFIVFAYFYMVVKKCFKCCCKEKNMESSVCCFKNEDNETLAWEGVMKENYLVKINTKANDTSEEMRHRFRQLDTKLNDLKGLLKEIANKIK

[6] = target: T2, Transient receptor potential cation channel subfamily M member 8; test: Inhibition of human TRPM8 expressed in HEK293 cells assessed as reduction in menthol-induced channel currents at 30 uM treated intracellularly via pipette after 60 secs by whole cell patch clamp electrophysiology method; how it was run: as §2
Target sequence in this assay (Q7Z2W7 whole entry, looked up): as above

[7] = system: Transient receptor potential cation channel subfamily M member 2 (Homo sapiens), O94759 [H995A]; test: Inhibition of human TRPM2 H995A mutant expressed in HEK293 cells assessed as reduction in ADPR-induced channel currents at 30 uM treated extracellularly after 50 to 200 secs by whole cell patch clamp electrophysiology method
[8] = target: T2, Transient receptor potential cation channel subfamily M member 8; test: Inhibition of human TRPM8 expressed in HEK293 cells assessed as reduction in H2O2-induced intracellular calcium flux after 30 mins by Fluo4-AM dye based fluorescence assay
Target sequence in this assay (Q7Z2W7 whole entry): as the sequence (Q7Z2W7 whole entry, looked up) above

[9] = target: T1, Transient receptor potential cation channel subfamily M member 2; test: Inhibition of human TRPM2 expressed in HEK293 cells assessed as reduction in ADPR-induced channel currents at 30 to 1000 uM treated intracellularly after 60 secs by whole cell patch clamp electrophysiology method
How it was run: (§3)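 Human TRPM2 in tetracycline-inducible HEK293, recorded by whole-cell patch clamp at room temperature. Compound at 30 µM or 1 mM was added to the pipette ICS together with 500 µM ADPR; the ICS (mM) was 147 NaCl, 1 EGTA, 1 MgCl2, 24 HEPES, pH 7.3. Ramps ran from -100 to 100 mV every 5 s from a 0 mV hold, with leak subtraction from the first three ramps.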

[10] = target: T1, Transient receptor potential cation channel subfamily M member 2; test: Inhibition of human TRPM2 expressed in HEK293 cells assessed as reduction in ADPR-induced channel currents at 30 to 1000 uM treated simultaneously after 60 secs by whole cell patch clamp electrophysiology method; how it was run: as §3
[11] = system: Transient receptor potential cation channel subfamily M member 2 (Homo sapiens), O94759 [D964A]; test: Inhibition of human TRPM2 D964A mutant expressed in HEK293 cells assessed as reduction in ADPR-induced channel currents at 30 uM treated extracellularly after 50 to 200 secs by whole cell patch clamp electrophysiology method relative to control
Chain of Transient receptor potential cation channel subfamily M member 2 (Homo sapiens), O94759 [D964A] (O94759 whole entry D964A): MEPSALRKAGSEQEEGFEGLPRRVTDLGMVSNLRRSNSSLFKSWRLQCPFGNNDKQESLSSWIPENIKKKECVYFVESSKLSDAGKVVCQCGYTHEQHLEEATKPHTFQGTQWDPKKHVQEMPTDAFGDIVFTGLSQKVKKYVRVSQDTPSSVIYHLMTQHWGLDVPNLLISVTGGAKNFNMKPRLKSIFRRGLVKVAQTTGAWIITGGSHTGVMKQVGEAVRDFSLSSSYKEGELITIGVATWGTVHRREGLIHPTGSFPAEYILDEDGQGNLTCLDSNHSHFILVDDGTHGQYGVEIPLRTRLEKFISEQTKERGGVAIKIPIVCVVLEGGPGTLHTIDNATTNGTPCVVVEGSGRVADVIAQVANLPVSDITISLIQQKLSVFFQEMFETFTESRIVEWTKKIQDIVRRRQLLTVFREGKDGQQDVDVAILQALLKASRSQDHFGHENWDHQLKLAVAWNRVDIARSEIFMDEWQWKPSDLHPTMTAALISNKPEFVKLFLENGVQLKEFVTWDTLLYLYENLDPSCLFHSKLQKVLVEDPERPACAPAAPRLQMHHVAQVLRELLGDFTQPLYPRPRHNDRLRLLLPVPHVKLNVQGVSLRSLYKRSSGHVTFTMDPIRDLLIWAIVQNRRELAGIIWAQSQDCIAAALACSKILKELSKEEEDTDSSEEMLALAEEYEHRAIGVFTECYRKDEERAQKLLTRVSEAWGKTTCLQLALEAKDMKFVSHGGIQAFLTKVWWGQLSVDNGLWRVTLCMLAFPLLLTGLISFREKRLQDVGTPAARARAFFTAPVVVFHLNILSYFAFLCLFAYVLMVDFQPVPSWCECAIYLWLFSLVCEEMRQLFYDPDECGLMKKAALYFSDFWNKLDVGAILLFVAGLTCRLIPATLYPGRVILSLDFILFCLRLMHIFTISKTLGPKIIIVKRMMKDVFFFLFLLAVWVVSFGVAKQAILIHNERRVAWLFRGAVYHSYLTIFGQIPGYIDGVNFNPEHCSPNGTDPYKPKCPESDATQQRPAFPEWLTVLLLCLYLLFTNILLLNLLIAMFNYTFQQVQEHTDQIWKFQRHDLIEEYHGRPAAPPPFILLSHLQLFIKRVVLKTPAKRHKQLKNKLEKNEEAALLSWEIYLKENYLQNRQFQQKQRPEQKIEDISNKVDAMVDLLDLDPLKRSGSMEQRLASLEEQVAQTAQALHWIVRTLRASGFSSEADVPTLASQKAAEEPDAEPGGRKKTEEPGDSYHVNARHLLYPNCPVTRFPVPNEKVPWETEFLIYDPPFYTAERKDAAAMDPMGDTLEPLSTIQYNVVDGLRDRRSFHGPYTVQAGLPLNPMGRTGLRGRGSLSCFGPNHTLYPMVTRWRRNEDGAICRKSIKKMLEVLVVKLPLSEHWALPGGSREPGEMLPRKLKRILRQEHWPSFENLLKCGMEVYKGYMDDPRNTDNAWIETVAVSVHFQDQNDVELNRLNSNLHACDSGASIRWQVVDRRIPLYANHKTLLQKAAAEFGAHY

Chain of Transient receptor potential cation channel subfamily M member 2 (Homo sapiens), O94759 [H995A] (O94759 whole entry H995A): as the sequence (O94759 whole entry D964A) above, with A964D, H995A counted along it
T1 sequence (O94759 whole entry): as the sequence (O94759 whole entry D964A) above, with A964D counted along it

inhibition [1] | inhibition [2] | also measured | Structure (SMILES)
Active |  |  | O=C1NC(c2c[nH]nc2-c2ccccc2)Nc2c(Br)cc(F)cc21 (stereo not given)
 | Active |  | Cc1cc(Cl)cc2c1N[C@H](c1c[nH]nc1-c1ccccc1)NC2=O
Active |  |  | O=C1NC(c2c[nH]nc2-c2ccccc2)Nc2c1cccc2[N+](=O)[O-] (stereo not given)
Active |  |  | O=C1NC(c2cc(-c3ccccc3)c[nH]2)Nc2ccccc21 (stereo not given)
Active |  |  | O=c1[nH]c(-c2c[nH]nc2-c2ccccc2)nc2ncccc12
 |  | inhibition [3]: 42.1% | Cc1cc(Br)cc2c1NC(c1c[nH]nc1-c1ccc([N+](=O)[O-])cc1)NC2=O (stereo not given)
 | 51% |  | Cc1cc(Cl)cc2c1NC(c1c[nH]nc1-c1ccc(Br)cc1)NC2=O (stereo not given)
 | 37.2% |  | O=C1NC(c2c[nH]nc2-c2ccccc2)Nc2c(F)cc(F)cc21 (stereo not given)
Active |  |  | O=C1NC(c2c[nH]nc2-c2ccccc2)Nc2c(Cl)cc(Cl)cc21 (stereo not given)
Active |  |  | O=C1NC(c2c[nH]nc2-c2ccccc2)Nc2cccc(Cl)c21 (stereo not given)
 | 92.8% | IC50 [4]: 4.6 µM; inhibition [3]: 50.1%; inhibition [5]: 19%; inhibition [6]: Active | Cc1cc(Br)cc2c1NC(c1c[nH]nc1-c1ccccc1)NC2=O (stereo not given)
Active |  |  | Cc1cc(Br)c2c(c1)C(=O)NC(c1c[nH]nc1-c1ccccc1)N2 (stereo not given)
 | 90.2% | IC50 [4]: 5.1 µM; inhibition [3]: 46.4%; inhibition [5]: 27%; inhibition [6]: Active | Cc1cc(Cl)cc2c1NC(c1c[nH]nc1-c1ccccc1)NC2=O (stereo not given)
Active |  |  | O=C1NC(c2c[nH]nc2-c2ccc(Cl)cc2)Nc2ccccc21 (stereo not given)
Active |  |  | Cc1cccc2c1C(=O)NC(c1c[nH]nc1-c1ccccc1)N2 (stereo not given)
Active |  |  | O=C1NC(c2c[nH]nc2-c2ccccc2)Nc2c(I)cc(I)cc21 (stereo not given)
Active |  |  | O=C1NC(c2c[nH]nc2-c2ccccc2)Nc2cc(Br)ccc21 (stereo not given)
 |  | IC50 [4]: 3.7 µM; inhibition [7]: inactive; inhibition [3]: 48.7%; inhibition [5]: inactive; inhibition [6]: inactive | Cc1cc(Br)cc2c1NC(c1c[nH]nc1-c1cccc3ccccc13)NC2=O (stereo not given)
 | 27.9% |  | O=C1NC(c2c[nH]nc2-c2ccccc2)Nc2ccc(Cl)cc21 (stereo not given)
 | 89.4% | inhibition [3]: 39.6% | O=C1NC(c2c[nH]nc2-c2ccccc2)Nc2c(I)cc(Cl)cc21 (stereo not given)
 | Active |  | Cc1cc(Cl)cc2c1N[C@@H](c1c[nH]nc1-c1ccccc1)NC2=O
 | 16.9% |  | Cc1cc(Cl)cc2c1NC(c1cn[nH]c1)NC2=O (stereo not given)
 | 21.2% |  | Cc1cccc2c(=O)[nH]c(-c3c[nH]nc3-c3ccccc3)nc12
Active |  |  | O=c1[nH]c(-c2c[nH]nc2-c2ccccc2)nc2ccc(Cl)cc12

inhibition [1] | inhibition [2] | also measured | Structure (SMILES)
Active |  |  | O=C1NC(c2c[nH]nc2-c2ccccc2)Nc2c(Br)cc(Br)cc21 (stereo not given)
Active |  |  | Cc1cc(C)c2nc(-c3c[nH]nc3-c3ccccc3)[nH]c(=O)c2c1
 | 90.4% | inhibition [3]: 43.4% | Cc1cc(Cl)cc2c1NC(c1c[nH]nc1-c1ccc([N+](=O)[O-])cc1)NC2=O (stereo not given)
 | 10.3% |  | Cc1cc(Cl)cc2c1NC(c1c[nH]nc1-c1ccc(Cl)cc1)NC2=O (stereo not given)
 | 89.1% | IC50 [4]: 0.32 µM; inhibition [3]: 75.9%; IC50 [8]: 3.9 µM | CCCCCc1ccc(/C=C/C(=O)Nc2ccccc2C(=O)O)cc1
Active |  |  | O=C1NC(c2c[nH]nc2-c2ccccc2)Nc2c(Br)cccc21 (stereo not given)
 |  | inhibition [3]: 19.9% | O=C1NC(c2c[nH]nc2-c2cccc3ccccc23)Nc2c(I)cc(Cl)cc21 (stereo not given)
 | 60.5% |  | Cc1cc(C)c2c(c1)C(=O)NC(c1c[nH]nc1-c1ccccc1)N2 (stereo not given)
Active | 55 to 68.1% | inhibition [9]: inactive; inhibition [10]: inactive; inhibition [7]: 4%; inhibition [11]: 40 to 50% | O=C1NC(c2c[nH]nc2-c2ccccc2)Nc2ccccc21 (stereo not given)
 | 28.7% |  | O=c1[nH]c(-c2c[nH]nc2-c2ccccc2)nc2ccccc12
Active |  |  | Cc1cc(Cl)cc2c(=O)[nH]c(-c3c[nH]nc3-c3ccccc3)nc12
 | 50.4% |  | COc1cc(Br)cc2c1NC(c1c[nH]nc1-c1ccccc1)NC2=O (stereo not given)
 | 39.2% |  | Cc1cccc2c1NC(c1c[nH]nc1-c1ccccc1)NC2=O (stereo not given)
Active |  |  | O=c1[nH]c(SCc2ccncc2)nc2ccccc12
Active |  |  | O=C1NC(c2cncn2Cc2ccc(Cl)cc2)Nc2ccccc21 (stereo not given)
 | 90.2% | IC50 [4]: 4 µM; inhibition [3]: 50.9%; inhibition [5]: inactive; inhibition [6]: inactive | Cc1cc(Cl)cc2c1NC(c1c[nH]nc1-c1cccc3ccccc13)NC2=O (stereo not given)
Active |  |  | Cc1cc(I)cc2c1NC(c1c[nH]nc1-c1ccccc1)NC2=O (stereo not given)
 | 17% |  | Cc1cc(Cl)cc2c1NC(c1c[nH]nc1-c1ccc(-c3ccccc3)cc1)NC2=O (stereo not given)
 | 42.7% |  | Cc1cc(F)cc2c1NC(c1c[nH]nc1-c1ccccc1)NC2=O (stereo not given)
 |  | inhibition [3]: 34.9% | O=C1NC(c2c[nH]nc2-c2ccc([N+](=O)[O-])cc2)Nc2c(I)cc(Cl)cc21 (stereo not given)
 |  | inhibition [4]: Dose-dependent effect; inhibition [7]: inactive; inhibition [11]: Active | Nc1ncnc2c1ncn2[C@@H]1O[C@H](COP(=O)(O)O)[C@@H](O)[C@H]1O
 | 17.9% |  | Cc1cc(Cl)cc2c1NC(c1c[nH]nc1-c1ccccc1Br)NC2=O (stereo not given)
 | 34.8% |  | O=C1NC(c2c[nH]nc2-c2ccccc2)Nc2ccc(F)cc21 (stereo not given)
